Results of several laboratories.
Each line is one published result; the experiments were not run side by side.
Target: Calcium-dependent protein kinase 1 (CDPK1, Plasmodium falciparum, UniProt P62344)

N[C@@H]1CCN(c2nccc(-c3cnn4ncccc34)n2)C1 — remaining binding (binding; 1 µM): 91%
COc1cnc(Nc2cccc(S(N)(=O)=O)c2)nc1N1CCN(c2ccccc2)CC1 — remaining binding (binding; competition with immobilised ligand; 1 µM): 86%
Cc1ccc(C(=O)Nc2ccc(CN3CCN(C)CC3)c(C(F)(F)F)c2)cc1C#Cc1cnc2cccnn12 — remaining activity (enzyme activity; inhibitor; 23.5 nM): 16%
Nc1ncc2c(n1)-c1c([nH]c3ccc(C#CC4CC4)cc13)CCCC2 — remaining binding (binding; competition with immobilised ligand; 1 µM): 79%
O=C(NCC1CCOCC1)c1n[nH]cc1NC(=O)c1c(F)cccc1F — remaining binding (binding; competition with immobilised ligand; 1 µM): 83%
Nc1ncnc2occ(-c3ccc(NC(=O)Nc4cc(C(F)(F)F)ccc4F)cc3)c12 — remaining signal (cell-free assay; inhibitor; 20 µM): 1.2%
Cc1nn(C)cc1-c1nc2c(N3CCN(Cc4ccc(Cl)cc4)CC3)c(Cl)cnc2[nH]1 — remaining binding (binding; competition with immobilised ligand; 1 µM): 100%
CCN1CCN(Cc2ccc(C(=O)Nc3ccc(C)c(Oc4ccc5c(c4)CC(=O)N5)c3)cc2C(F)(F)F)CC1 — remaining binding (binding; competition with immobilised ligand; 1 µM): 68%
C[C@@H]1CCN(c2nccc(-c3cnn4ncccc34)n2)C1 — remaining binding (binding; 1 µM): 85%
O=C(Nc1c[nH]nc1C(=O)NC1CCNCC1)c1cc(F)cc(F)c1 — remaining binding (binding; competition with immobilised ligand; 1 µM): 89%
C=CC(=O)N1CCC(C(=O)NCC(=O)N2CCN(c3nc(-c4cnc(N)nc4C(F)F)nc(N4CCOCC4)n3)CC2)CC1 — remaining binding (binding; competition with immobilised ligand; 1 µM): 81%
FC(F)(F)Oc1cccc(-c2cnc3ccc(-c4ccncc4)nn23)c1 — remaining binding (binding; competition with immobilised ligand; 5 µM): 4.5%
c1cncc(-c2cccc(Nc3nccc(NC4CCCCC4)n3)c2)c1 — remaining binding (binding; competition with immobilised ligand; 10 µM): 24%
CNC(=O)[C@@H]1CC[C@@H](n2c(-c3ccc4cnccc4c3)nc3ccc(C(=O)NCc4cccc(C(N)=O)c4)cc32)C1 — remaining binding (binding; competition with immobilised ligand; 1 µM): 99%
COc1ccnn2ncc(-c3ccnc(N(C)C)n3)c12 — remaining binding (binding; 1 µM): 81%
